According to EPA's CvTdb concentration-time database:

Columns and labels:
human [1] = assay: concentration in expired air after dosing; negative times count back from the end of exposure; details: dosed: dichloromethane, inhalation, duration: 6 hr, male
How it was run: (§1)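 Data points giving concentration or amount against time came from published in vivo toxicokinetic studies and from two structured collections. PubMed searching, classifier screening and manual review located the studies. Most points were digitised from plot screenshots using WebPlotDigitizer, the rest were copied from tables, and all keep their reported units.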

human [2] = assay: concentration in blood after dosing; negative times count back from the end of exposure; details: inhalation, duration: 4 hr
How it was run: as §1

rat [3] = assay: concentration in expired air after dosing; details: dosed: hexachloroethane, 53.3 ppm, inhalation, duration: 6 hr
rat [4] = assay: concentration in expired air after dosing; details: dosed: hexachloroethane, 53.3 ppm, inhalation, duration: 6 hr; remark: listed apart in the source
rat [5] = assay: concentration in blood after dosing; negative times count back from the end of exposure; details: inhalation
dog = assay: concentration in blood after dosing; negative times count back from the end of exposure; details: dosed: tetrachloroethylene, inhalation, duration: 4 hr, male, beagle
How it was run: as §1

[C-]#[O+] [carbon monoxide]
concentration in expired air [ppm], human [1]
Details | 100 ppm | 350 ppm
0.083 h | 17.1 | 34.6
0.25 h | 16.2 | 32.5
0.5 h | 15.8 | 32.6
1 h | 15.7 | 33.3
1.5 h | 14.9 | 32.3
2 h | 14.6 | 30.9
3 h | 11.8 | 26.8
4 h | 10.8 | 25.1
6 h | 10 | 21.2
8 h | 9.1 | 16.9
16 h | 6.8 | 11.8
24 h | 4.3 | 5.6

concentration in expired air [ppm], human [1], during exposure
Details | -36 s | -6 h | -5.75 h | -5.5 h | -5 h | -4.5 h | -4 h | -3 h | -2 h | -1 h
100 ppm | 16.8 | 3.8 | 5.3 | 5.8 | 7 | 8.1 | 9 | 10.7 | 13.1 | 15.3
350 ppm | 36.1 | 4.2 | 6.5 | 7.6 | 10.5 | 13.3 | 16.1 | 20.9 | 25.9 | 31.1

CCO [ethanol]
concentration in blood [ng/mL], human [2], dosed: ethanol
Details | female | male
0.4897 h, 125 ppm | 60 | 62.3
0.4897 h, 250 ppm | – | 101
0.4897 h, 450 ppm | 158 | 201
0.4966 h, 750 ppm | 299 | 227
0.4966 h, 1000 ppm | 571 | 267
0.9954 h, 250 ppm | 74.2 | 67.1
1.002 h, 125 ppm | 42.9 | 40.8
1.002 h, 450 ppm | 101 | 112
1.002 h, 750 ppm | 153 | 94
1.002 h, 1000 ppm | 248 | 142

concentration in blood [ng/mL], human [2], dosed: ethanol, during exposure
Details | -33 s | -8 s | -4 h | -3.002 h | -2.995 h | -1.007 h | -1 h
125 ppm, female | – | 179 | 35.6 | 165 | – | – | 158
125 ppm, male | – | 196 | 36.9 | 165 | – | – | 196
250 ppm, female | 451 | – | 78.9 | 374 | – | 445 | –
250 ppm, male | – | – | 42.9 | 468 | – | 457 | –
450 ppm, female | 1000 | – | 52.4 | 851 | – | – | 1000
450 ppm, male | 1090 | – | – | 851 | – | – | 905
750 ppm, female | – | 1620 | 65.5 | – | 1430 | – | 1860
750 ppm, male | – | 2060 | – | – | 1770 | – | 1510
1000 ppm, female | 2640 | – | 133 | – | 2300 | – | 2510
1000 ppm, male | 2920 | – | – | – | 2810 | – | 2360

ClC(Cl)(Cl)C(Cl)(Cl)Cl [hexachloroethane]
concentration in expired air [ng/mL]
Details | rat [3] | rat [4]
0.2509 h | 96.3 | –
0.7326 h | 55.5 | –
0.8034 h | – | 73.1
0.9876 h | 48.8 | 51.1
1.498 h | 49.2 | –
1.653 h | – | 36.3
1.979 h | – | 26.3
2.489 h | 27.8 | 24.2
2.985 h | 19.8 | –
3.509 h | – | 17.9
4.983 h | 15.7 | 10.9
5.975 h | 15.4 | –
5.989 h | – | 10.1
7.236 h | – | 9.9
7.986 h | 7.51 | 8.23
8.978 h | 6.78 | 7.36
9.998 h | 5.85 | 6.12
29.5 min | – | 79.4

CCCCCC [n-hexane]
rat [5], dosed: n-hexane, 3000 ppm, duration: 6 hr
Details | concentration in blood [ng/mL]
0.4718 h | 2220
0.9831 h | 1920
1.99 h | 1370
4.003 h | 65.6
5.974 h | 42.2
7.994 h | 59.3
29 s | 8420

rat [5], dosed: n-hexane, 3000 ppm, duration: 6 hr, during exposure
Details | concentration in blood [ng/mL]
-6 h | 20.3
-5.509 h | 7900
-5.025 h | 8530
-4.008 h | 9820
-3.002 h | 9010
-2.005 h | 9720

CCCCCCCCC [nonane]
rat [5], dosed: nonane, duration: 4 hr
Details | concentration in blood [µg/g]
-83 s, 100 ppm, Fischer-344, during exposure | 0.892
-71 s, 500 ppm, Fischer-344, during exposure | 4.34
-56 s, 1000 ppm, Fischer-344, during exposure | 16.8
-3.501 h, 500 ppm, Fischer-344, during exposure | 2.02
-3.496 h, 1000 ppm, Fischer-344, during exposure | 7.04
-3.494 h, 100 ppm, Fischer-344, during exposure | 0.434
-3.003 h, 100 ppm, Fischer-344, during exposure | 0.523
-2.994 h, 1000 ppm, Fischer-344, during exposure | 6.96
-2.988 h, 500 ppm, Fischer-344, during exposure | 2.21
-2.014 h, 1000 ppm, Fischer-344, during exposure | 15.4
-2.009 h, 100 ppm, Fischer-344, during exposure | 0.518
-2.007 h, 500 ppm, Fischer-344, during exposure | 3.72
-1.02 h, 1000 ppm, Fischer-344, during exposure | 17.2
-1.016 h, 100 ppm, Fischer-344, during exposure | 0.672
-1.013 h, 500 ppm, Fischer-344, during exposure | 3.57
0.1362 h, 1000 ppm, Fischer-344 | 11
0.1413 h, 100 ppm, Fischer-344 | 0.367
0.1425 h, 500 ppm, Fischer-344 | 2.81
0.2276 h, 100 ppm, Fischer-344 | 0.309
0.2331 h, 1000 ppm, Fischer-344 | 9.37
0.2405 h, 500 ppm, Fischer-344 | 1.93
0.4818 h, 1000 ppm, Fischer-344 | 5.11
0.4859 h, 100 ppm, Fischer-344 | 0.209
0.4867 h, 500 ppm, Fischer-344 | 1.77
0.9803 h, 500 ppm, Fischer-344 | 1.17
0.9804 h, 100 ppm, Fischer-344 | 0.115
0.9849 h, 1000 ppm, Fischer-344 | 4.34
1.969 h, 100 ppm, Fischer-344 | 0.0382
1.99 h, 500 ppm, Fischer-344 | 0.41
1.992 h, 1000 ppm, Fischer-344 | 2.37
2.984 h, 500 ppm, Fischer-344 | 0.368
2.985 h, 100 ppm, Fischer-344 | 0.0308
2.999 h, 1000 ppm, Fischer-344 | 1.47
3.992 h, 100 ppm, Fischer-344 | 0.0196
3.997 h, 1000 ppm, Fischer-344 | 0.691
4.002 h, 500 ppm, Fischer-344 | 0.255
198 s, 100 ppm, Fischer-344 | 0.432
217 s, 1000 ppm, Fischer-344 | 13.7
239 s, 500 ppm, Fischer-344 | 3.73

ClC(Cl)=C(Cl)Cl [tetrachloroethylene]
dog
Details | concentration in blood [ng/mL]
2.446 h, 142 ppm | 696
2.79 h, 72 ppm | 345
18.14 h, 72 ppm | 371
18.34 h, 142 ppm | 848
42.06 h, 72 ppm | 352
42.32 h, 142 ppm | 798
67.19 h, 72 ppm | 315
67.21 h, 142 ppm | 681
91.19 h, 72 ppm | 262
92.53 h, 142 ppm | 603
139.29 h, 72 ppm | 166
139.47 h, 142 ppm | 405
163.11 h, 72 ppm | 135
163.12 h, 142 ppm | 314

dog, during exposure
Details | concentration in blood [ng/mL]
-227 s, 72 ppm | 200
-0.3342 h, 142 ppm | 516

human [2], dosed: tetrachloroethylene, 144 ppm, male
Details | concentration in blood [ng/mL]
2.478 h | 601
18.43 h | 752
42.35 h | 705
67.23 h | 618
92.18 h | 515
139.2 h | 334
163.09 h | 271

Details | concentration in blood [ng/mL]
human [2], -0.3835 h, dosed: tetrachloroethylene, 144 ppm, male, during exposure | 484
